In ChEMBL document CHEMBL3871288, “Marine sponge alkaloids as a source of anti-bacterial adjuvants” (Bioorg Med Chem Lett, 2016):

Columns and labels:
Acinetobacter baumannii [1] = assay: Potentiation of meropenem-induced antibacterial activity against Acinetobacter baumannii AB5075 assessed as meropenem MIC at 10 uM measured after 16 to 18 hrs by serial dilution assay (reference value: 32 ug/ml); type: functional
Staphylococcus aureus [2] = assay: Antibiofilm activity against methicillin-resistant Staphylococcus aureus BAA-1685 after 24 hrs by crystal violet staining based assay; type: functional; conditions: BAA-1685, 24 h
Staphylococcus aureus [3] = assay: Potentiation of oxacillin-induced antibacterial activity against methicillin-resistant Staphylococcus aureus BAA-1556 assessed as oxacillin MIC at 10 uM measured after 16 to 18 hrs by serial dilution assay (reference value: 32 ug/ml); type: functional
Acinetobacter baumannii [4] = assay: Antibiofilm activity against Acinetobacter baumannii ATCC 19606 after 24 hrs by crystal violet staining based assay; type: functional; conditions: ATCC 19606, 24 h
Staphylococcus aureus [5] = assay: Potentiation of oxacillin-induced antibacterial activity against methicillin-resistant Staphylococcus aureus BAA-1556 assessed as oxacillin MIC at 5 uM measured after 16 to 18 hrs by serial dilution assay (reference value: 32 ug/ml); type: functional
Acinetobacter baumannii [6] = assay: Antibiofilm activity against Acinetobacter baumannii ATCC 19606 at 50 uM after 24 hrs by crystal violet staining based assay relative to control; type: functional; conditions: ATCC 19606, 24 h
Staphylococcus aureus [7] = assay: Potentiation of vancomycin-induced antibacterial activity against vancomycin intermediate Staphylococcus aureus ATCC 700699 assessed as vancomycin MIC at 25 uM measured after 16 to 18 hrs by serial dilution assay (reference value: 8 ug/ml); type: functional; conditions: Mu50
Outline: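 Vancomycin MIC was measured against vancomycin-intermediate S. aureus ATCC 700699 with the alkaloid co-dosed at a fixed concentration. Levels used across the series were 25 and 50 µM.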

Staphylococcus aureus [8] = assay: Potentiation of oxacillin-induced antibacterial activity against methicillin-resistant Staphylococcus aureus BAA-1556 assessed as oxacillin MIC at 25 uM measured after 16 to 18 hrs by serial dilution assay (reference value: 32 ug/ml); type: functional
Staphylococcus aureus [9] = assay: Potentiation of oxacillin-induced antibacterial activity against methicillin-resistant Staphylococcus aureus BAA-1556 assessed as oxacillin MIC at 50 uM measured after 16 to 18 hrs by serial dilution assay (reference value: 32 ug/ml); type: functional
Staphylococcus aureus [10] = assay: Ratio of oxacillin MIC for methicillin-resistant Staphylococcus aureus BAA-1556 in presence of test compound to oxacillin MIC for methicillin-resistant Staphylococcus aureus harboring vraR mutant in presence of test compound; type: functional
Staphylococcus aureus [11] = assay: Potentiation of oxacillin-induced antibacterial activity against methicillin-resistant Staphylococcus aureus BAA-1556 assessed as oxacillin MIC at 40 uM measured after 16 to 18 hrs by serial dilution assay (reference value: 32 ug/ml); type: functional
Pseudomonas aeruginosa = assay: Antibiofilm activity against Pseudomonas aeruginosa PA14 after 24 hrs by crystal violet staining based assay; type: functional; conditions: PA14, 24 h
Acinetobacter baumannii [12] = assay: Antibiofilm activity against Acinetobacter baumannii ATCC 19606 at 100 uM after 24 hrs by crystal violet staining based assay relative to control; type: functional; conditions: ATCC 19606, 24 h
Staphylococcus aureus [13] = assay: Potentiation of oxacillin-induced antibacterial activity against methicillin-resistant Staphylococcus aureus NE481 assessed as oxacillin MIC at 25 uM measured after 16 to 18 hrs by serial dilution assay (reference value: 1 ug/ml)
Staphylococcus aureus [14] = assay: Potentiation of vancomycin-induced antibacterial activity against vancomycin intermediate Staphylococcus aureus ATCC 700699 assessed as vancomycin MIC at 50 uM measured after 16 to 18 hrs by serial dilution assay (reference value: 8 ug/ml); type: functional; conditions: Mu50
Staphylococcus aureus [15] = assay: Potentiation of oxacillin-induced antibacterial activity against methicillin-resistant Staphylococcus aureus harboring vraR mutant assessed as oxacillin MIC at 25 uM measured after 16 to 18 hrs by serial dilution assay; type: functional

SMILES | MIC (Acinetobacter baumannii [1]) [µg/mL] | IC50 (Staphylococcus aureus [2]) [µM] | MIC (Staphylococcus aureus [3]) [µg/mL] | IC50 (Acinetobacter baumannii [4]) [µM] | MIC (Staphylococcus aureus [5]) [µg/mL] | inhibition at 50 µM (Acinetobacter baumannii [6]) [%] | MIC (Staphylococcus aureus [7]) [µg/mL] | MIC (Staphylococcus aureus [8]) [µg/mL] | MIC (Staphylococcus aureus [9]) [µg/mL] | Ratio (Staphylococcus aureus [10]) | MIC (Staphylococcus aureus [11]) [µg/mL] | IC50 (Pseudomonas aeruginosa) [µM] | inhibition at 100 µM (Acinetobacter baumannii [12]) [%] | MIC (Staphylococcus aureus [13]) [µg/mL] | MIC (Staphylococcus aureus [14]) [µg/mL] | MIC (Staphylococcus aureus [15]) [µg/mL]
Nc1nc([C@@H]2c3[nH]c(N)nc3C[C@H](CNC(=O)c3cc(Br)c[nH]3)[C@H]2CNC(=O)c2cc(Br)c(Br)[nH]2)c[nH]1 [BROMOAGELIFERIN] | 8 | 10.6 | 2 | 28.3 | 16 |  |  |  |  |  |  |  |  |  |  | 
Nc1ncc([C@@H]2[C@@H](CNC(=O)c3cc(Br)c(Br)[nH]3)[C@H](CNC(=O)c3cc(Br)c(Br)[nH]3)[C@H]2c2cnc(N)[nH]2)[nH]1 | 8 | 15.3 | 2 | > 50 | 8 | 48 |  |  |  |  |  |  |  |  |  | 
Nc1ncc([C@@H]2[C@@H](CNC(=O)c3cc(Br)c[nH]3)[C@H](CNC(=O)c3cc(Br)c[nH]3)[C@H]2c2cnc(N)[nH]2)[nH]1 |  | 37.6 |  | 30.5 |  |  |  |  |  |  |  |  |  |  |  | 
Nc1ncc(/C=C/CNC(=O)c2cc(Br)c(Br)[nH]2)[nH]1 [OROIDIN] |  | 77.3 |  | > 100 |  |  | 4 | 8 | 0.5 | 4 | 2 | 166 | 29 | 0.5 | 2 | 2
